The values that follow come from publication PMC6146057 (ACS chemical neuroscience, 2018).

Data set [1] can be described thus: Plasma protein binding by equilibrium dialysis, human. The class given is in vitro ADME. Conditions: pH 7.4. A digest of the protocol:
(§1)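 Plasma spiked with test article was dialysed against 25 mM phosphate buffer, pH 7.4, by equilibrium dialysis for 4 h at 37 °C with shaking. Aliquots from each chamber were matrix-matched, extracted with ice-cold acetonitrile, centrifuged and quantified by LC/MS/MS.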
For orientation: In equilibrium dialysis only unbound substance equilibrates across the membrane.

Another data set addresses T1, dog M1 (Canis lupus familiaris, UniProt A0A8I3RVA9).
T1 sequence (A0A8I3RVA9 1-460): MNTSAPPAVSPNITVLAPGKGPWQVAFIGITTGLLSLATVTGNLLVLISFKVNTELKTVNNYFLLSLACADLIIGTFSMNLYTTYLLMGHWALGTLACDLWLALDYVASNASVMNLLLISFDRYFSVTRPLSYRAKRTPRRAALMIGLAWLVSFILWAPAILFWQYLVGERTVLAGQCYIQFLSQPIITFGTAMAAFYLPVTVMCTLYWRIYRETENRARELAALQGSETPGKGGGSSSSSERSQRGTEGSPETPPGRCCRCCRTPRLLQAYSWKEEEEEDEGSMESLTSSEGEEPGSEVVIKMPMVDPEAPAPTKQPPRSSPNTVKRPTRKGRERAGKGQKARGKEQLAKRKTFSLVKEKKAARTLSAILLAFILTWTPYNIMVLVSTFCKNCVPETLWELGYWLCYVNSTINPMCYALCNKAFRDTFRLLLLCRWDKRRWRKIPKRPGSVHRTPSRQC
The data set can be described thus: Calcium mobilization assay, low expression M1 dog line. The class given is cell-based. (In general: A change in cytosolic calcium serves as a functional read-out for many receptors and channels.)

Data set [2] in a line: Plasma protein binding by equilibrium dialysis, cyno. The class given is in vitro ADME. To be noted: cynomolgus monkey, pH 7.4. The essentials:
as §1

For data set [3], the system named is 68 GPCRs, ion channels, and transporters. The data set can be described thus: Eurofins Lead Profiling panel. To be noted: @10 μM, 68 targets. The class given is binding.
The target in a further data set is T2, rat M1 (Rattus norvegicus, UniProt P08482).
T2 sequence (P08482 1-460): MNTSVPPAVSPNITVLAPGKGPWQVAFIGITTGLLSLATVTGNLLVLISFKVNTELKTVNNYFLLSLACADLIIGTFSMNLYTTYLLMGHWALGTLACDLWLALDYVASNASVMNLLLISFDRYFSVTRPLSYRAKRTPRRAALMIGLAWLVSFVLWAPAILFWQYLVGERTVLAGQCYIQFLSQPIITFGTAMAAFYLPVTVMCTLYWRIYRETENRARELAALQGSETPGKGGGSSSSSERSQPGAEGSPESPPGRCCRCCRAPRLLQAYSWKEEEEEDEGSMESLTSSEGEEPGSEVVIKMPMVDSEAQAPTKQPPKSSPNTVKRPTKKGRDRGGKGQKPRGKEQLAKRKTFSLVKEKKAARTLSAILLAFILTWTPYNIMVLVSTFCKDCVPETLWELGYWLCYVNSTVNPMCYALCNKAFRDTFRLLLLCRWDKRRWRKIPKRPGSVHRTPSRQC
The data set can be described thus: [3H]-NMS competition radioligand binding. Conditions: up to 30 μM, rat M1-CHO membranes. The essentials:
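Rat M1-CHO membranes (10 μg) were incubated with test compound (11-point 1:3 series, top final 30 μM) and 0.088 nM [3H]-NMS (Kd). Binding buffer was 20 mM HEPES, 10 mM MgCl2 and 100 mM NaCl, pH 7.4, for 1 h at room temperature with shaking. Nonspecific binding was defined with 10 μM atropine. Samples were filtered, washed three times with ice-cold Tris buffer and counted by scintillation.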

Entries after “also recorded” stand apart in the source; their conditions may differ. Read-outs that look alike come from different tables or passages of the source.

For `O=C(N[C@H]1CCCC[C@@H]1O)[C@H]1CN(Cc2ccc(-n3cccn3)cc2)c2ccccc2O1` [VU0486846, (2R)-N-[(1S,2S)-2-Hydroxycyclohexyl]-4-[(4-pyrazol-1-ylphenyl)-methyl]-2,3-dihydro-1,4-benzoxazine-2-carboxamide], the results for the fraction unbound at 4 h in data set [1] and in data set [2] were 0.12 and 0.016, respectively. Also, the EC50 is 0.38 µM on dog M1 (M1 PAM EC50, dog M1 line, low expression); 0.389 µM on dog M1 (M1 PAM pEC50, dog M1 line, low expression); greater than 10 µM at dog M1 (M1 agonist activity EC50, dog M1 line, compound alone). Also, the Emax turned out to be 78 ± 1% at dog M1 (read-out: M1 PAM efficacy, % ACh Max) and 18 ± 0.2% on dog M1 (read-out: M1 agonist activity, % ACh Max). The “inhibition at any target in the panel” value in data set [3] is listed as no more than 50%. The “Inhibition of orthosteric [3H]-NMS binding” value on rat M1 is “no displacement of [^3H]-NMS binding; also recorded: does not substantially inhibit binding”.

Usually fraction unbound stands for free concentration divided by total concentration. Usually EC50 stands for the concentration giving half of the maximal effect. As a reminder, the inhibition is the drop in the measured response relative to a control, in per cent.
